Assay results collected from several papers.
Compare with care: the assays were run in different laboratories.
Cnr2: Cannabinoid receptor 2 (Cnr2, Mus musculus, UniProt P47936)
PDGFRA: Platelet-derived growth factor receptor alpha (PDGFRA, Homo sapiens, UniProt P16234)
G protein-coupled receptor 88: G protein-coupled receptor 88 (Homo sapiens, UniProt Q9GZN0)

CCOC(=O)[C@](CC)(CCC[S+]([O-])CCOCCOCCNC(=O)OC(C)(C)C)NC(=O)c1ccc(C2CC2)c(Cc2ccc(F)cc2)n1 (stereo partly drawn)  Emax (Cnr2; cAMP, agonist): 79%
Cc1nc2c(=O)n(C)c(=O)nc-2n(C)n1  ΔTm (Protein disulfide-isomerase (P4HB, Homo sapiens, UniProt P07237); thermal stability, DSF; 10 µM): -2.94 °C
Cn1cc(-c2cc(F)cc(N3CCn4c(cc5c4CCCC5)C3=O)c2CO)cc(Nc2ccc(N3CCN(C4COC4)CC3)cn2)c1=O  inhibition (PDGFRA; enzyme activity, inhibitor; 0.1 µM): 23%
C#Cc1n[nH]c2c(-c3cn([C@@H](C)c4ccccn4)c(=O)[nH]c3=O)cc(F)cc12  inhibition (Protein kinase C theta type (PRKCQ, Homo sapiens, UniProt Q04759); enzyme activity, inhibitor; 0.1 µM): 13.6%
COc1ncccc1-c1cnn2ccc(N3CCN(C(=O)OC(C)C)CC3)nc12  remaining binding (PDGFRA; binding, competition with immobilised ligand; 1 µM): 100%
CCCc1ccc(-c2ccc([C@@H](CO)C(=O)N[C@H](C)c3ccccc3)cc2)cc1  Emax (G protein-coupled receptor 88; cAMP, agonist, TR-FRET): 96%
Nc1ncc(-c2nc(N3CCOCC3)nc(N3CCOCC3)n2)c(C(F)F)n1  remaining binding (Mitogen-activated protein kinase kinase kinase kinase 5 (MAP4K5, Homo sapiens, UniProt Q9Y4K4); binding, competition with immobilised ligand; 10 µM): 100%
CCCCCOc1ccc([C@@H](CO)C(=O)N[C@H](C)c2ccccc2)cc1  Emax (G protein-coupled receptor 88; cAMP, agonist, TR-FRET; CHO): 103%
CC(C)C[C@H](NC(=O)[C@H]1O[C@@H]1C(=O)O)C(=O)NCCCCN=C(N)N  inhibition (Procathepsin L (CTSL, Homo sapiens, UniProt P07711); enzyme activity, inhibitor; 500 pM): 13%
Cn1cc(-c2cccc(N3CCc4c(sc5c4CC(C)(C)C5)C3=O)c2CO)cc(Nc2ccncn2)c1=O  inhibition (Platelet-derived growth factor receptor alpha (PDGFRA, Homo sapiens, UniProt P16234, T674I); enzyme activity, inhibitor; 1 µM): -4%
Cc1nn(C)cc1-c1nc2c(N3CCN(Cc4ccc(Cl)cc4)CC3)c(Cl)cnc2[nH]1  remaining binding (5'-AMP-activated protein kinase catalytic subunit alpha-1 (PRKAA1, Homo sapiens, UniProt Q13131); binding, competition with immobilised ligand; 1 µM): 2.4%
CC[C@H](C)COc1ccc([C@@H](CO)C(=O)N[C@H](C)c2ccccc2)cc1  Emax (G protein-coupled receptor 88; cAMP, agonist, TR-FRET): 88%
CCN1CCN(Cc2ccc(C(=O)Nc3ccc(C)c(Oc4ccc5c(c4)CC(=O)N5)c3)cc2C(F)(F)F)CC1  remaining binding (Cyclin-dependent kinase 13 (CDK13, Homo sapiens, UniProt Q14004); binding, competition with immobilised ligand; 1 µM): 100%
CCC[C@@H](C)COc1ccc([C@@H](CO)C(=O)N[C@H](C)c2ccccc2)cc1  Emax (G protein-coupled receptor 88; cAMP, agonist, TR-FRET; CHO): 105%
CCOC(=O)C(CC)(CCCSCCOCCOCCOCCOCCNC(=O)OC(C)(C)C)NC(=O)c1ccc(C2CC2)c(Cc2ccc(F)cc2)n1 (stereo not drawn)  Emax (Cnr2; cAMP, agonist): 84%
